Data as given in ChEMBL document CHEMBL4382220, “Enhancement of the tail hydrophobic interactions within the carbonic anhydrase IX active site via structural extension: Design and synthesis of novel N-substituted isatins-SLC-0111 hybrids as carbonic anhydrase inhibitors and antitumor agents” (Eur J Med Chem, 2019).

Assays:
Carbonic anhydrase 1 = Carbonic anhydrase 1 (Homo sapiens, UniProt P00915); experiment: Inhibition of recombinant human carbonic anhydrase 1 by stopped flow CO2 hydration assay
Carbonic anhydrase 1, sequence (P00915 whole entry): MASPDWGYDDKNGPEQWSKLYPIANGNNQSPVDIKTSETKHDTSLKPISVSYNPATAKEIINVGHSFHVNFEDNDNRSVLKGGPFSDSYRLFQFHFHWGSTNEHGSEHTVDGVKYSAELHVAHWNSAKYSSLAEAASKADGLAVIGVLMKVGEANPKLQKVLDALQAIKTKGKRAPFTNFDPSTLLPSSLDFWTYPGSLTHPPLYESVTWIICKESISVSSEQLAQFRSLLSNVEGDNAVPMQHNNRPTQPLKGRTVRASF

Carbonic anhydrase 9 = Carbonic anhydrase 9 (Homo sapiens, UniProt Q16790)
MDA-MB-231 [1] = experiment: Antiproliferative activity against human MDA-MB-231 cells after 48 hrs under hypoxic condition by MTT assay; assay type: functional, cell-based; conditions: MDA-MB-231, 48 h
Outline: (§1)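 MCF-7 and MDA-MB-231 cells (ATCC) grown in DMEM with 10% heat-inactivated FBS, 1% L-glutamine (2.5 mM), 10 mM HEPES, 50 μg/mL gentamycin and 100 μM CoCl2 as hypoxia inducer, 37 C, 5% CO2. MTT read-out after 48 h exposure. IC50 is the concentration giving 50% growth inhibition relative to untreated controls, mean ± S.D. of three separate experiments.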

MCF7 = experiment: Antiproliferative activity against human MCF7 cells after 48 hrs under hypoxic condition by MTT assay; assay type: functional, cell-based; conditions: MCF7, 48 h; outline: as §1
MDA-MB-231 [2] = experiment: Induction of apoptosis in human MDA-MB-231 cells assessed as early apoptotic cells after 24 hrs by Annexin V-FITC/propidium iodide staining based flow cytometry (reference value: 0.77%); assay type: functional
MDA-MB-231 [3] = experiment: Induction of apoptosis in human MDA-MB-231 cells assessed as late apoptotic cells after 24 hrs by Annexin V-FITC/propidium iodide staining based flow cytometry (reference value: 0.26%); assay type: functional
MDA-MB-231 [4] = experiment: Induction of apoptosis in human MDA-MB-231 cells assessed as necrotic cells after 24 hrs by Annexin V-FITC/propidium iodide staining based flow cytometry (reference value: 0.51%); assay type: functional
[5] = molecular target: Vascular endothelial growth factor receptor 2 (Homo sapiens, UniProt P35968)
Vascular endothelial growth factor receptor 2, sequence (P35968 whole entry): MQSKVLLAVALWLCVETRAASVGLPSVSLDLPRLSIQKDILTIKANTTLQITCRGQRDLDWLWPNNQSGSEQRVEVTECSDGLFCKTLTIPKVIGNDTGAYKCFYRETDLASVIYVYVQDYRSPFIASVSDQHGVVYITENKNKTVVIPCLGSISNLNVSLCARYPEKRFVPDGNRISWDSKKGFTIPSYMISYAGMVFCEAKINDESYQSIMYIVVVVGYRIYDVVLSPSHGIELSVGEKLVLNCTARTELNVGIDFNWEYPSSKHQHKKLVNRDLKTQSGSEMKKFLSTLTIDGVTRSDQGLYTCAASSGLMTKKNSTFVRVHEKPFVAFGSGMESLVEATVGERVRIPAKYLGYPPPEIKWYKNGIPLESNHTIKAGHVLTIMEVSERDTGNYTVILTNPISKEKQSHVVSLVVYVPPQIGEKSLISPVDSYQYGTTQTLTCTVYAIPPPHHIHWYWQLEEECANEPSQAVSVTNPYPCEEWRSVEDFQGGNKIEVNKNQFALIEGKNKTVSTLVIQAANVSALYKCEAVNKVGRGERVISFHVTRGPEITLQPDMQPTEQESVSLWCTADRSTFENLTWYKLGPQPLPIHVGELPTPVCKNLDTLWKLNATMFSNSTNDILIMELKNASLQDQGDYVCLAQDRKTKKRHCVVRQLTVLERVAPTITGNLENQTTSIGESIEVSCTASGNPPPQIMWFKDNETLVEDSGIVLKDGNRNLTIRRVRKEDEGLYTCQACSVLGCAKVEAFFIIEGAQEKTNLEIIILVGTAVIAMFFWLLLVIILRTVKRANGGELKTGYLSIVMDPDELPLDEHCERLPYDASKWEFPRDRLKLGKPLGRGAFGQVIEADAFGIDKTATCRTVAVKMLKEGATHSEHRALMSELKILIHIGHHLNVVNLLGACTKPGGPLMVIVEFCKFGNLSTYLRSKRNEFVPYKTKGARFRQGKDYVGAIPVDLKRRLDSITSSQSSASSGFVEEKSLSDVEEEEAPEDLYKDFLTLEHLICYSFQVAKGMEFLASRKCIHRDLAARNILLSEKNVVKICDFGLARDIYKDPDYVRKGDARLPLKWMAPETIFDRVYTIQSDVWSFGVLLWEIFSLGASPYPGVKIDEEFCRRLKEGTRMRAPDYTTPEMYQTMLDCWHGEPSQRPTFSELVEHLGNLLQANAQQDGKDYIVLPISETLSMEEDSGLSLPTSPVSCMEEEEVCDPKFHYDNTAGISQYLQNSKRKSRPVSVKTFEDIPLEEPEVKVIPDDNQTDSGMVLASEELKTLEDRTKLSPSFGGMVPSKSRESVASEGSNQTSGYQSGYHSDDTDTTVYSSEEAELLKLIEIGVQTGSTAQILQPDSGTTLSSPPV

Row | SMILES | Ki (Carbonic anhydrase 1) | Ki (Carbonic anhydrase 9) | also measured
1 | NS(=O)(=O)c1ccc(NC(=O)Nc2ccc(/N=C3\C(=O)N(Cc4ccccc4)c4ccccc43)cc2)cc1 | 641 nM | 73.2 nM | –
2 | CN1C(=O)/C(=N\c2ccc(NC(=O)Nc3ccc(S(N)(=O)=O)cc3)cc2)c2cc(Cl)ccc21 | 407 nM | 5.2 nM | IC50 (MDA-MB-231 [1]): 7430 nM; IC50 (MCF7): 12900 nM; Activity (MDA-MB-231 [2]): 7.28%; Activity (MDA-MB-231 [3]): 11.26%; Activity (MDA-MB-231 [4]): 2.47%; IC50 [5]: 261 nM
3 | CN1C(=O)/C(=N\c2ccc(NC(=O)Nc3ccc(S(N)(=O)=O)cc3)cc2)c2ccccc21 | 898 nM | 25.1 nM | –
4 | N#Cc1ccc(CN2C(=O)/C(=N\c3ccc(NC(=O)Nc4ccc(S(N)(=O)=O)cc4)cc3)c3cc(Br)ccc32)cc1 | 5840 nM | 36.9 nM | –
5 | CN1C(=O)/C(=N\c2ccc(NC(=O)Nc3ccc(S(N)(=O)=O)cc3)cc2)c2cc(Br)ccc21 | 1960 nM | 9.2 nM | –
6 | CCCN1C(=O)/C(=N\c2ccc(NC(=O)Nc3ccc(S(N)(=O)=O)cc3)cc2)c2cc(Br)ccc21 | 2960 nM | 26.7 nM | –
7 | Cc1ccc(CN2C(=O)/C(=N\c3ccc(NC(=O)Nc4ccc(S(N)(=O)=O)cc4)cc3)c3cc(Br)ccc32)cc1 | 4640 nM | 26.4 nM | –
8 | Cc1ccc(CN2C(=O)/C(=N\c3ccc(NC(=O)Nc4ccc(S(N)(=O)=O)cc4)cc3)c3ccccc32)cc1 | 6570 nM | 4.7 nM | IC50 (MDA-MB-231 [1]): 48900 nM; IC50 (MCF7): 11800 nM; IC50 [5]: 462 nM
9 | CCCN1C(=O)/C(=N\c2ccc(NC(=O)Nc3ccc(S(N)(=O)=O)cc3)cc2)c2cc(Cl)ccc21 | 607 nM | 8.2 nM | IC50 (MDA-MB-231 [1]): 25600 nM; IC50 (MCF7): 7360 nM; IC50 [5]: 384 nM
10 | NS(=O)(=O)c1ccc(NC(=O)Nc2ccc(/N=C3\C(=O)N(Cc4ccccc4)c4ccc(Cl)cc43)cc2)cc1 | 2500 nM | 86.1 nM | –
11 | NS(=O)(=O)c1ccc(NC(=O)Nc2ccc(/N=C3\C(=O)N(Cc4cccc(F)c4)c4ccc(Cl)cc43)cc2)cc1 | 5100 nM | 58.8 nM | –
12 | Cc1ccc(CN2C(=O)/C(=N\c3ccc(NC(=O)Nc4ccc(S(N)(=O)=O)cc4)cc3)c3cc(Cl)ccc32)cc1 | 6150 nM | 43 nM | –
13 | N#Cc1ccc(CN2C(=O)/C(=N\c3ccc(NC(=O)Nc4ccc(S(N)(=O)=O)cc4)cc3)c3ccccc32)cc1 | 2290 nM | 9.7 nM | IC50 (MDA-MB-231 [1]): 23200 nM; IC50 (MCF7): 5970 nM; IC50 [5]: 207 nM
14 | NS(=O)(=O)c1ccc(NC(=O)Nc2ccc(/N=C3\C(=O)N(Cc4ccccc4)c4ccc(Br)cc43)cc2)cc1 | 5890 nM | 41.2 nM | –
15 | N#Cc1ccc(CN2C(=O)/C(=N\c3ccc(NC(=O)Nc4ccc(S(N)(=O)=O)cc4)cc3)c3cc(Cl)ccc32)cc1 | 8290 nM | 34.7 nM | –
16 | NS(=O)(=O)c1ccc(NC(=O)Nc2ccc(/N=C3\C(=O)N(Cc4cccc(F)c4)c4ccccc43)cc2)cc1 | 2070 nM | 54.5 nM | –
17 | NS(=O)(=O)c1ccc(NC(=O)Nc2ccc(/N=C3\C(=O)N(Cc4cccc(F)c4)c4ccc(Br)cc43)cc2)cc1 | 4700 nM | 61.2 nM | –
18 | CCCN1C(=O)/C(=N\c2ccc(NC(=O)Nc3ccc(S(N)(=O)=O)cc3)cc2)c2ccccc21 | 939 nM | 19.6 nM | –
19 | COc1cccc2c1C(=O)c1c(O)c3c(c(O)c1C2=O)C[C@@](O)(C(=O)CO)C[C@@H]3O[C@H]1C[C@H](N)[C@H](O)[C@H](C)O1 [DOXORUBICIN] | – | – | IC50 (MDA-MB-231 [1]): 8500 nM
